# Assay results taken from ChEMBL document CHEMBL1144424, “Synthesis and biological evaluation of 14-alkoxymorphinans. 22.(1) Influence of the 14-alkoxy group and the substitution in position 5 in 14-alkoxymorphinan-6-ones on in vitro and in vivo activities” (J Med Chem, 2005).
# Columns and labels:
# [1] = molecular target: Kappa-type opioid receptor (Cavia porcellus, UniProt P41144); assay: Inhibition of [3H]U-69593 binding to opioid receptor kappa from guinea pig brain membranes
# [2] = molecular target: Delta-type opioid receptor (Mus musculus, UniProt P32300); assay: In vitro agonistic activity against opioid receptor delta of mouse vas deferens; assay type: functional, tissue-based
# Method in brief: (§1)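 Field stimulation with supramaximal-voltage bipolar rectangular pulses of male guinea-pig ileum myenteric plexus longitudinal muscle and of mouse vas deferens. Inhibition of the electrically evoked twitch; IC50 values as mean ± SEM.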
# [3] = Ratio of binding affinities for opioid receptors kappa and mu
# Method in brief: (§2)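 Ratios of Ki values from competition binding. Rat brain membranes were used with 0.5 nM [3H]DAMGO (mu) or [3H][Ile5,6]deltorphin II (delta), 45 min at 35 °C. Guinea pig brain membranes were used with 1 nM [3H]U69,593 (kappa), 30 min at 30 °C. Nonspecific binding was defined with 10 µM naloxone.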
# [4] = molecular target: Mu-type opioid receptor (Rattus norvegicus, UniProt P33535); assay: Inhibition of [3H]DAMGO binding to opioid receptor mu from rat brain membranes; assay type: cell membranes, Membrane
# Method in brief: (§3)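 Sprague-Dawley rat brain membranes (0.3-0.5 mg protein) in 50 mM Tris-HCl incubated with 0.5 nM [3H]DAMGO or [3H][Ile5,6]deltorphin II, 45 min at 35 °C. GF/C filtration, ice-cold Tris-HCl washes; nonspecific binding with 10 µM naloxone. Duplicates, 3-4 independent experiments; Ki as mean ± SEM.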
# [5] = Relative agonistic activity against opioid receptor delta in mouse vas deferens and opioid receptor mu in guinea pig ileum; assay type: functional
# [6] = molecular target: Mu-type opioid receptor (Cavia porcellus, UniProt P97266); assay: In vitro agonistic activity against opioid receptor mu of guinea pig ileum; assay type: functional, tissue-based; method in brief: as §1
# [7] = tested on: Mus musculus; assay: Antinociceptive potencie was assessed after subcutaneous administration of compound by hotplate test (HP) in mice; assay type: functional
# Method in brief: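 Male CD-1 mice (20-25 g), compound in sterile Ringer's solution given sc, 10 animals per dose. Paw licking or jumping on 55 °C hot-plate; pre-drug control latency (non-responders within 3 s excluded), 12 s cutoff.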
# [8] = species: Mus musculus; assay: Ratios of colonic bead expulsion to that of antinociceptive potencie by hotplate test in mice; assay type: functional
# [9] = tested on: Mus musculus; assay: Gastrointestinal (GI) motility was assessed by colonic bead expulsion after subcutaneous administration in mice; assay type: functional; details: sc
# [10] = molecular target: Delta-type opioid receptor (Rattus norvegicus, UniProt P33533); assay: Inhibition of [3H][Ile5,6]deltorphin II binding to opioid receptor delta from rat brain membranes; assay type: cell membranes, Membrane; method in brief: as §3
# [11] = molecular target: Opioid receptors; mu & delta (Rattus norvegicus) (UniProt P33533+P33535); assay: Ratio of binding affinities for opioid receptors delta and mu; assay type: protein assay; method in brief: as §2
# Opioid receptors; mu & delta (Rattus norvegicus), sequence (P33533 whole entry, looked up): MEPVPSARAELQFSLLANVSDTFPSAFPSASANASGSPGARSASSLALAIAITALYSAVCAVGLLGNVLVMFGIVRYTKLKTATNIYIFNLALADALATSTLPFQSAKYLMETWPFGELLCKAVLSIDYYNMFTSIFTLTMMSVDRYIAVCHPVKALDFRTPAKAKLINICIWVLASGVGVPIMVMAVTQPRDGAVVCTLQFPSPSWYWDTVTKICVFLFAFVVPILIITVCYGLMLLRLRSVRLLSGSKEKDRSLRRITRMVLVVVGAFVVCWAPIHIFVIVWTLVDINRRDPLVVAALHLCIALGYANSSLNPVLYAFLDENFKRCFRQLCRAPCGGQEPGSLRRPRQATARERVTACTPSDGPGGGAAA
# Opioid receptors; mu & delta (Rattus norvegicus), sequence (P33535 whole entry, looked up): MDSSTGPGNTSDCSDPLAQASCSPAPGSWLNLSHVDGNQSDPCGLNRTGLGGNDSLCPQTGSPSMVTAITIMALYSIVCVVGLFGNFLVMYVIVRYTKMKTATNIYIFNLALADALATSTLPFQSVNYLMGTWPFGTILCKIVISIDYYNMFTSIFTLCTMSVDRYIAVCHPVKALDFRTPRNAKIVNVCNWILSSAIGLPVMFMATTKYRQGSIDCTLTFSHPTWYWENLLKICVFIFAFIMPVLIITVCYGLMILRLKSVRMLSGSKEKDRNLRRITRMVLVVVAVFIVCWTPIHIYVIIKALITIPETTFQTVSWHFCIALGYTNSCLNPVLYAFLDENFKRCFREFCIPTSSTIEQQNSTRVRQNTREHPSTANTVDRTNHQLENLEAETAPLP
# Mu-type opioid receptor (Cavia porcellus, UniProt P97266), sequence (P97266 whole entry): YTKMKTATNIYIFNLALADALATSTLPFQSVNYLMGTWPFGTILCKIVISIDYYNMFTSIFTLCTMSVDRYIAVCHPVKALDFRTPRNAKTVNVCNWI
# Delta-type opioid receptor (Mus musculus, UniProt P32300), sequence (P32300 whole entry): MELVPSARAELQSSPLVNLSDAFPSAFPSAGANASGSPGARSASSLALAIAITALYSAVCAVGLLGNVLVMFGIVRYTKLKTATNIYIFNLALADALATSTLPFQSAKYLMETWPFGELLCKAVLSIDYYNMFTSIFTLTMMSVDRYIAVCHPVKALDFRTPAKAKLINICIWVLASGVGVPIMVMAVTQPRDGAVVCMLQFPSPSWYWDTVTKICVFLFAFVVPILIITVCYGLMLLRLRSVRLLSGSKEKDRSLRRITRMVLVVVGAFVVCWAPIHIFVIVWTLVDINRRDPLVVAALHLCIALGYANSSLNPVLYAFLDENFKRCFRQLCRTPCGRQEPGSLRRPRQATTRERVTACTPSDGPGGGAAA
# Mu-type opioid receptor (Rattus norvegicus, UniProt P33535), sequence (P33535 whole entry): as the sequence (P33535 whole entry, looked up) above
# Kappa-type opioid receptor, sequence (P41144 whole entry): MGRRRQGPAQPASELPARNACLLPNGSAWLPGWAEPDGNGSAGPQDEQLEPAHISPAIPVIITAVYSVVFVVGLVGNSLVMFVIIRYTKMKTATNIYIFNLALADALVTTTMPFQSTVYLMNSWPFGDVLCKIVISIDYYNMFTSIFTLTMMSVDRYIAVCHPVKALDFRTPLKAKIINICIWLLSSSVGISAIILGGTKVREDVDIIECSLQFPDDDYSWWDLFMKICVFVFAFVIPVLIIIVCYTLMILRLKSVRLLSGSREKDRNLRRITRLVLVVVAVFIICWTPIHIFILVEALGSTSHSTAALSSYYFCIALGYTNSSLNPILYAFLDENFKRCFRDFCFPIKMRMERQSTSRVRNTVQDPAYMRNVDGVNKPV
# Delta-type opioid receptor (Rattus norvegicus, UniProt P33533), sequence (P33533 whole entry): as the sequence (P33533 whole entry, looked up) above
SMILES,Ki [1] [nM],IC50 [2] [nM],Selectivity [3],Ki [4] [nM],Ratio [5],IC50 [6] [nM],AD50 [7] [nmol/kg],Ratio [8],ED50 [9] [µmol/kg],Ki [10] [nM],Selectivity [11]
CN1CC[C@]23c4c5ccc(O)c4O[C@H]2C(=O)CC[C@@]3(OCc2ccccc2)[C@H]1C5,1.18,1.5,10,0.12,1.7,0.9,9.6,2.8,0.027,2.14,18
CN1CC[C@]23c4c5ccc(O)c4O[C@H]2C(=O)CC[C@@]3(OCc2c(Cl)cccc2Cl)[C@H]1C5,33.2,209,3.2,10.3,0.2,1000,1640,1.5,2.49,152,15
CN1CC[C@]23c4c5ccc(O)c4O[C@@]2(C)C(=O)CC[C@@]3(OCc2ccccc2)[C@H]1C5,2.46,2.3,14,0.18,4.6,0.5,65,1.1,0.074,3.67,20
CN1CC[C@]23c4c5ccc(O)c4O[C@H]2[C@@H](O)C=C[C@H]3[C@H]1C5 [MORPHINE],–,–,–,–,–,–,6690,–,7.62,–,–
CO[C@@]12CCC(=O)[C@@H]3Oc4c(O)ccc5c4[C@@]31CCN(C)[C@@H]2C5,–,30.5,–,–,–,2,53,–,0.022,4.8,–
CN1CC[C@]23c4c5ccc(O)c4O[C@H]2C(=O)CC[C@@]3(OCc2cccc3ccccc23)[C@H]1C5,0.92,0.8,5.1,0.18,0.9,0.9,14.4,0.8,0.0118,2.92,16
CO[C@@]12CCC(=O)[C@]3(C)Oc4c(O)ccc5c4[C@@]31CCN(C)[C@@H]2C5,25.2,24.4,168,0.15,4,6.1,280,–,–,13.3,89
C=CCO[C@@]12CCC(=O)[C@@H]3Oc4c(O)ccc5c4[C@@]31CCN(C)[C@@H]2C5,33.8,63,55,0.61,3.6,17.6,35,1.1,0.037,36,59
CCO[C@@]12CCC(=O)[C@]3(C)Oc4c(O)ccc5c4[C@@]31CCN(CCc1ccccc1)[C@@H]2C5,83.2,9.7,520,0.16,5.1,1.9,109,1.1,0.121,3.14,20
